In ChEMBL document CHEMBL3758134, “Avertoxins A-D, Prenyl Asteltoxin Derivatives from Aspergillus versicolor Y10, an Endophytic Fungus of Huperzia serrata” (J Nat Prod, 2015):

Molecular target: Acetylcholinesterase (Homo sapiens, UniProt P22303)
Assay: Inhibition of human acetylcholinesterase after 30 mins by microplate reader-based Ellman's method
Details: not given

Sequence of Acetylcholinesterase (P22303 whole entry): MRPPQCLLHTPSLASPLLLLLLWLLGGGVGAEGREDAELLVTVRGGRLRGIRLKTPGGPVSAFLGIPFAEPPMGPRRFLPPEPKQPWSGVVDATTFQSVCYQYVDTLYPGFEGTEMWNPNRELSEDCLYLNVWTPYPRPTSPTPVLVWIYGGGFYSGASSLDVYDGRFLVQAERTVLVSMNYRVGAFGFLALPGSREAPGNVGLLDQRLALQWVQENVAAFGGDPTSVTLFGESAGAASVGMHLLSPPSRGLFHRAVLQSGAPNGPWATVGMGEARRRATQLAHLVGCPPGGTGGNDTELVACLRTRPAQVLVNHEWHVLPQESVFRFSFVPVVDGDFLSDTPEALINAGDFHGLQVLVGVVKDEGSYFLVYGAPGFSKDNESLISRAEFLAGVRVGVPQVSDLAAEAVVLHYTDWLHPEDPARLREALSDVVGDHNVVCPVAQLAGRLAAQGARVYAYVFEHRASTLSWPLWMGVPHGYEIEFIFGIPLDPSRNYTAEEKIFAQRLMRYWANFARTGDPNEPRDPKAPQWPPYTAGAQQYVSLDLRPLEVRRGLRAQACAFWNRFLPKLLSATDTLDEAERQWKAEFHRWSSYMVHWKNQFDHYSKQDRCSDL

Structure (SMILES) | IC50
CC[C@H]1O[C@@H]2O[C@H](/C=C/C=C/C=C/c3oc(=O)cc(OC/C=C(\C)C(=O)OC)c3C)[C@H](O)[C@]2(C)[C@@]1(C)O | 14.9 µM

Test system: HeLa
Assay: Antiproliferative activity against human HeLa cells assessed as cell viability after 72 hrs by SRB assay
Assay type: functional, cell-based
Details: not given
Outline: (§1)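 Cells grown in DMEM with 10% FBS and exposed to compound for 72 h. Viability read by sulforhodamine B (SRB) staining.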

Structure (SMILES) | IC50
CC[C@H]1O[C@@H]2O[C@H](/C=C/C=C/C=C/c3oc(=O)cc(OC)c3C)[C@H](O)[C@]2(C)[C@@]1(C)O | > 50 µM
CC[C@H]1O[C@@H]2O[C@H](/C=C/C=C/C=C/c3oc(=O)cc(OC/C=C(\C)C(=O)OC)c3C)[C@H](O)[C@]2(C)[C@@]1(C)O | > 50 µM
CC[C@H]1O[C@@H]2O[C@H](/C=C/C=C/C=C/c3oc(=O)c4c(c3C)O[C@H](C)C4(C)C)[C@H](O)[C@]2(C)[C@@]1(C)O | 48 µM
CC[C@H]1O[C@@H]2O[C@H](/C=C/C=C/C=C/c3oc(=O)cc(OCC=C(C)C)c3C)[C@H](O)[C@]2(C)[C@@]1(C)O | 48 µM
COC(=O)/C(C)=C/COc1cc(=O)oc(/C=C/C=C/C=C/[C@H]2O[C@H]3O[C@H](C)[C@](C)(O)[C@@]3(C)[C@H]2O)c1C | 11 µM
COc1cc([C@@H]2c3cc4c(cc3[C@@H](O[C@@H]3O[C@@H]5CO[C@@H](C)O[C@H]5[C@H](O)[C@H]3O)[C@H]3COC(=O)[C@H]23)OCO4)cc(OC)c1O [ETOPOSIDE] | 3.2 µM

Test system: not listed separately
Assay: Antiproliferative activity against human HCT116 cells assessed as cell viability after 72 hrs by SRB assay
Assay type: functional, cell-based
Details: HCT-116, 72 h
Outline: as §1

Structure (SMILES) | IC50
CC[C@H]1O[C@@H]2O[C@H](/C=C/C=C/C=C/c3oc(=O)cc(OC)c3C)[C@H](O)[C@]2(C)[C@@]1(C)O | > 50 µM
CC[C@H]1O[C@@H]2O[C@H](/C=C/C=C/C=C/c3oc(=O)cc(OC/C=C(\C)C(=O)OC)c3C)[C@H](O)[C@]2(C)[C@@]1(C)O | 9 µM
CC[C@H]1O[C@@H]2O[C@H](/C=C/C=C/C=C/c3oc(=O)c4c(c3C)O[C@H](C)C4(C)C)[C@H](O)[C@]2(C)[C@@]1(C)O | 50 µM
CC[C@H]1O[C@@H]2O[C@H](/C=C/C=C/C=C/c3oc(=O)cc(OCC=C(C)C)c3C)[C@H](O)[C@]2(C)[C@@]1(C)O | 44 µM
COC(=O)/C(C)=C/COc1cc(=O)oc(/C=C/C=C/C=C/[C@H]2O[C@H]3O[C@H](C)[C@](C)(O)[C@@]3(C)[C@H]2O)c1C | 21 µM
COc1cc([C@@H]2c3cc4c(cc3[C@@H](O[C@@H]3O[C@@H]5CO[C@@H](C)O[C@H]5[C@H](O)[C@H]3O)[C@H]3COC(=O)[C@H]23)OCO4)cc(OC)c1O [ETOPOSIDE] | 26.1 µM

Test system: MDA-MB-231
Assay: Antiproliferative activity against human MDA-MB-231 cells assessed as cell viability after 72 hrs by SRB assay
Assay type: functional, cell-based
Details: MDA-MB-231, 72 h
Outline: as §1

Structure (SMILES) | IC50
CC[C@H]1O[C@@H]2O[C@H](/C=C/C=C/C=C/c3oc(=O)cc(OC)c3C)[C@H](O)[C@]2(C)[C@@]1(C)O | > 50 µM
CC[C@H]1O[C@@H]2O[C@H](/C=C/C=C/C=C/c3oc(=O)cc(OC/C=C(\C)C(=O)OC)c3C)[C@H](O)[C@]2(C)[C@@]1(C)O | 35 µM
CC[C@H]1O[C@@H]2O[C@H](/C=C/C=C/C=C/c3oc(=O)c4c(c3C)O[C@H](C)C4(C)C)[C@H](O)[C@]2(C)[C@@]1(C)O | > 50 µM
CC[C@H]1O[C@@H]2O[C@H](/C=C/C=C/C=C/c3oc(=O)cc(OCC=C(C)C)c3C)[C@H](O)[C@]2(C)[C@@]1(C)O | 37 µM
COC(=O)/C(C)=C/COc1cc(=O)oc(/C=C/C=C/C=C/[C@H]2O[C@H]3O[C@H](C)[C@](C)(O)[C@@]3(C)[C@H]2O)c1C | 28 µM
COc1cc([C@@H]2c3cc4c(cc3[C@@H](O[C@@H]3O[C@@H]5CO[C@@H](C)O[C@H]5[C@H](O)[C@H]3O)[C@H]3COC(=O)[C@H]23)OCO4)cc(OC)c1O [ETOPOSIDE] | 4.2 µM
